IMP-1 inhibitor: IMP-1 metallo-beta-lactamase inhibitors, primary screen, biochemical, epi-absorbance readout, Pseudomonas aeruginosa enzyme | 0.45% of 290,000 active | metallo-beta-lactamase IMP-1 (Pseudomonas aeruginosa) | inhibition, % at 5.6 µM | purified IMP-1, nitrocefin hydrolysis, epi-absorbance fluorescence;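 active = inhibition above the mean plus 3 SD of all compounds in the same screening run, cut at about 4.5% in these data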
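Test system: recombinant IMP-1 enzyme, purified / Medium: HEPES buffer pH 7.1 with ZnSO4 and Brij 35 / Doses: single dose, 5.6 µM / Times: 25 °C, 15 min preincubation, 25 min reaction / Detection: Epi-absorbance via hydrolysed-nitrocefin quenching of white-plate fluorescence, 480/530 nm, EDTA stop / Evaluation: percent inhibition from optical density relative to buffer-blank wells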
MLLE-PAM2 inh: inhibitors of PABP1 MLLE–PAM2 peptide binding, primary screen, biochemical, fluorescence polarization, FITC-PAM2, GST-MLLE | Polyadenylate-binding protein 1 (Homo sapiens), P11940 | inhibition, % at 20 µM | 0.36% of 360,000 active | AID 588489, 2011; in the data active = inhibition above about 35%, passing the limit was not always enough
Target sequence (P11940 whole entry, looked up): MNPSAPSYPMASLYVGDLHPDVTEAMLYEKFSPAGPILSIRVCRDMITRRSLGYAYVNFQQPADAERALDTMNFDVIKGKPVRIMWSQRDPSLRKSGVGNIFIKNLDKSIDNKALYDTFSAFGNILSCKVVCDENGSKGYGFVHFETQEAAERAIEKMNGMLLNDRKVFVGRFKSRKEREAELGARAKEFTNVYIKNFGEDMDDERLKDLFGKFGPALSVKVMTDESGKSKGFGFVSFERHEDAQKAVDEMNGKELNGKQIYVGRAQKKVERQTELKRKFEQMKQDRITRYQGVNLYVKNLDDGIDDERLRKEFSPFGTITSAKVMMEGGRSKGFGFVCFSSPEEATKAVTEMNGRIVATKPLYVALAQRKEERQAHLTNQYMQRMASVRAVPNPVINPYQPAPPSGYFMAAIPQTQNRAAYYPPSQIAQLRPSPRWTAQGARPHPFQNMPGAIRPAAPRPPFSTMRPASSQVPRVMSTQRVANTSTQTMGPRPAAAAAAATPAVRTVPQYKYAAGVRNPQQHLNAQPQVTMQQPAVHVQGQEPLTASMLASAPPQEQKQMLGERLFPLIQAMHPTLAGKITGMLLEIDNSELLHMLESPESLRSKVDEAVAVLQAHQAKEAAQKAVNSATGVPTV
PABP polyA inh: PABP poly(A) RNA binding inhibitors, primary screen, biochemical, fluorescence polarization, uHTS | Polyadenylate-binding protein 1 (Homo sapiens), P11940 | calls only at 35 µM | 1% of 290,000 active;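 also: calls also rest on retests at 20 µM and on dose response follow-up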
eIF4H FP inh: human eIF4H binding inhibitors, primary screen, translation initiation inhibitor project, biochemical, uHTS, fluorescence polarization. Eukaryotic translation initiation factor 4H (Homo sapiens), Q15056. eIF4H fluorescence polarization binding assay. inhibition, % at 35 µM. 0.94% of 290,000 active;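 also: calls also rest on retests at 20 µM and on dose response follow-up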
VIM-2 inhibitor: VIM-2 metallo-beta-lactamase inhibitors, primary screen, biochemical, epi-absorbance readout, Pseudomonas aeruginosa enzyme | inhibition, % at 5.6 µM | AID 1527, 2009 | purified VIM-2, nitrocefin hydrolysis, epi-absorbance fluorescence | 0.89% of 290,000 active;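 active = inhibition above the mean of all tested compounds plus 3 SD, cutoff set per screening run, cut at about 7.5% in these data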;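 also: red hydrolysis product quenches plate fluorescence so inhibitors raise well fluorescence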
Each line names hits and unclear results; the compound was inactive in the other large screens. In the library only some 2.2% were active in any assay of this set; here they are far more common. Unless noted, no rule for the calls is given here.

CCOc1cccc(C(=O)NC(=S)Nc2ccccc2)c1	none
COC(C[C@@H](O)C[C@H](O)[C@@H](C)OCc1ccccc1)OC	none (no result: IMP-1 inhibitor, VIM-2 inhibitor)
COc1nnc(-c2ccc(N3CCCCC3)c(NC(=O)COc3ccccc3)c2)c2ccccc12	none (no result: IMP-1 inhibitor, PABP polyA inh, eIF4H FP inh, VIM-2 inhibitor)
C(=C\c1ccccc1)/CN1CCN(C(c2cccs2)c2nnnn2-c2ccc3c(c2)OCCO3)CC1 (stereo not drawn)	none (no result: IMP-1 inhibitor, PABP polyA inh, eIF4H FP inh, VIM-2 inhibitor)
O=C(Oc1c(CN2CCOCC2)cc(Cl)c2cccnc12)c1ccccc1F	PABP polyA inh active, eIF4H FP inh inconclusive
CC(Oc1ccc2c3c(c(=O)oc2c1)CCCC3)C(=O)NCCN1CCOCC1 (stereo not drawn)	none
COc1ccc(-n2c(C)c3c(OC)cccc(=O)c3c2C)cc1	none
Cc1ccc2c(c1)N(C)/C(=C/c1cccc[n+]1CCO)S2	PABP polyA inh active
CC(Cc1cccs1)NC(=S)Nc1ccc(F)cc1 (stereo not drawn)	none
CC1=NNC(=O)C1Cc1ccc(F)cc1 (stereo not drawn)	VIM-2 inhibitor 8.4
O=C(NC(Cc1ccccc1)C(=O)O)/C(=C/c1ccc([N+](=O)[O-])cc1)NC(=O)c1ccccc1Br (stereo not drawn)	none
CCN(CC)CCCNC(=O)c1ccc(Cl)c(S(=O)(=O)Nc2ccccc2OC)c1	none
CN1CCN(C(=O)CCCN2C(=O)/C(=C/c3cccc(Br)c3)SC2=S)CC1	VIM-2 inhibitor 12
CC(C)c1cccc(-c2csc(C(O)c3ccco3)n2)c1 (stereo not drawn)	none (no result: IMP-1 inhibitor, PABP polyA inh, eIF4H FP inh, VIM-2 inhibitor)
O=C1OCc2cccc3cccc1c23	none
CC(C)CCNC(=O)COc1ccc2c3c(c(=O)oc2c1)CCC3	none
CCCCC1=CC2=CC(=O)C(C)(OC(=O)CC)C(=O)C2=CN1CC(C)C (stereo not drawn)	none (no result: IMP-1 inhibitor, VIM-2 inhibitor)
NC(=O)C1CCN(C(=O)c2ccc3c(=O)n(Cc4ccco4)c(SCC(=O)c4ccc(F)cc4)nc3c2)CC1	none (no result: MLLE-PAM2 inh)
O=S1(=O)N=C(N(CCO)/N=C/c2ccc(Cl)cc2)c2ccccc21	none
COC(=O)c1cn(-c2ccccc2)c(C)c1C(=O)OC	none
N#CC12COC3(CCCCC3C1(C#N)C#N)OC2=N (stereo not drawn)	MLLE-PAM2 inh 49, PABP polyA inh inconclusive, eIF4H FP inh inconclusive
O=C(NC(NC(=S)Nc1ccccc1Cl)C(Cl)(Cl)Cl)c1cccc(Cl)c1 (stereo not drawn)	none
CCOC(=O)c1c[nH]c2c(C(=O)c3ccccc3)cc(Cl)cc2c1=O	VIM-2 inhibitor 7.7
CCOC(=O)N1CCN(Cc2nc(-c3cccs3)no2)CC1	none
O=C(O)C1C2C=CC(C2)C1C(=O)NCc1ccccc1F (stereo not drawn)	none
O=C1N/C(=C/c2cccn2-c2ccc(F)cc2)C(=O)N1Cc1ccccc1F	none
Cc1ccc(OCC(=O)N(Cc2cccs2)C2CCS(=O)(=O)C2)cc1 (stereo not drawn)	none
CCc1ccc(NC(=O)CS(=O)CC(=O)Nc2ccc(N3CCOCC3)cc2)cc1 (stereo not drawn)	IMP-1 inhibitor 36
COc1cc(C2CC(=O)Oc3c2c(=O)n(C)c2ccccc32)ccc1O (stereo not drawn)	eIF4H FP inh 64
COC(=O)C1=C(C)N(c2ccc(OC)cc2)C(C)=C(C(=O)OC)C1c1ccc(OC)cc1	IMP-1 inhibitor 38
COc1ccc(C2C=C(c3ccc(C)cc3)Nc3ncnn32)cc1 (stereo not drawn)	MLLE-PAM2 inh 41
FC(F)(F)C(F)(F)C(F)(F)c1nc2nc(Cl)c(Cl)nc2[nH]1	MLLE-PAM2 inh 49 (no result: IMP-1 inhibitor, PABP polyA inh, eIF4H FP inh, VIM-2 inhibitor)
CCOC(=O)CSc1nc2sc3c(c2c(=O)n1-c1ccc(OC)cc1)CCN(C)C3	none
O=Cc1cc2ccccc2nc1SCc1ccc(Cl)cc1	none
Cc1nc(C)c(C(=O)Nc2nc3c(C)cccc3s2)o1	PABP polyA inh active, eIF4H FP inh 70
C=CCN1C=C2C(=O)C(C)(OC(=O)CC)C(=O)C=C2C=C1CCCC (stereo not drawn)	PABP polyA inh active (no result: IMP-1 inhibitor, VIM-2 inhibitor)
Cc1ccccc1NC(=O)CSc1n[nH]c(-c2ccco2)n1	none
Cc1ccc(Nc2ccc(N)cc2S(=O)(=O)O)cc1	none
CCOC(=O)c1sc(-c2cccc(C(F)(F)F)c2)nc1O	none
Cc1c(OCC(=O)NCC2CCC(C(=O)O)CC2)ccc2c3c(c(=O)oc12)CCC3 (stereo not drawn)	VIM-2 inhibitor 9.4
Cc1cc(Nc2ccccc2Br)n2nc(C)nc2n1	none
CC(C)C(=O)N(c1ccc2oc(=O)sc2c1)S(=O)(=O)c1cccs1	MLLE-PAM2 inh 44.5
COc1cccc(Nc2nc3ccccc3n3cnnc23)c1	VIM-2 inhibitor 7.8
CCN(C(=O)CSc1nnc(-c2c[nH]c3ccccc23)n1C1CC1)C1CCS(=O)(=O)C1 (stereo not drawn)	none (no result: IMP-1 inhibitor, PABP polyA inh, eIF4H FP inh, VIM-2 inhibitor)
COc1ccc(C(=O)CSc2nnc(-c3ccco3)c(-c3ccco3)n2)cc1	PABP polyA inh active
CCOc1cc(C(=S)N2CCOCC2)ccc1OC	MLLE-PAM2 inh 56
COc1ccc(Cl)cc1Nc1nc(-c2sc(NC(=O)CC(C)C)nc2C)cs1	IMP-1 inhibitor 6.8
COc1ccccc1N1CCN(C(=O)c2cc3c(=O)n(C)c4ccccc4c3n2C)CC1	VIM-2 inhibitor 8.8
Cc1ccc2c(c1)c1n[nH]c(=S)nc1n2CCc1ccccc1	MLLE-PAM2 inh 41
Clc1ccc(/C=N/c2c(-c3ccco3)nc3ccccn23)cc1	MLLE-PAM2 inh 39, PABP polyA inh active, eIF4H FP inh 128
O=C(COc1ncnc2ccccc12)N1CCOCC1	none
Cc1cnnc2c1-c1nonc1CC2	IMP-1 inhibitor 4.5
COc1ccc(NC(=O)NCc2cccnc2)c(OC)c1	IMP-1 inhibitor 15.6
COc1ccc(N2CC(C(=O)NCc3n[nH]c(=O)c4ccccc34)CC2=O)cc1 (stereo not drawn)	none (no result: IMP-1 inhibitor, PABP polyA inh, eIF4H FP inh, VIM-2 inhibitor)
O=C(CCN1C(=O)/C(=C\C=C\c2ccccc2)SC1=S)Nc1ccc(C(=O)O)cc1	IMP-1 inhibitor 8.4, PABP polyA inh active, eIF4H FP inh 68
Cc1c(C)c2ccc(OCC(=O)NCCN3CCOCC3)c(C)c2oc1=O	VIM-2 inhibitor 11
CC1(C)CC(=O)C2=C(C1)Nc1ccccc1NC2c1cccc(F)c1 (stereo not drawn)	none
COC(=O)C1=C(C(=O)OC)C(c2ccccc2O)c2sc(=O)[nH]c2S1 (stereo not drawn)	MLLE-PAM2 inh 45.5
C/C(O)=c1/c(=O)nc2cccc3c2=c1c1ccccc1c3=O	MLLE-PAM2 inh 47, PABP polyA inh inconclusive, eIF4H FP inh inconclusive, VIM-2 inhibitor 10
NC(CO)C(=O)NNCc1ccc(O)c(O)c1O (stereo not drawn)	MLLE-PAM2 inh 48, PABP polyA inh active, eIF4H FP inh 97
CCC(C)Nc1nc2ccccc2n2c(C)nnc12 (stereo not drawn)	none
O=C(NN=Cc1ccc(N2CCOCC2)s1)c1ccc([N+](=O)[O-])cc1	none (no result: IMP-1 inhibitor, PABP polyA inh, eIF4H FP inh, VIM-2 inhibitor)
